The subject of one assay is Balb/MK. Nature of the assay: Tested for antiproliferative activity using mouse epidermal keratinocytes cell line (BALB/MK). The format is functional, cell-based. In outline: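 BALB/MK mouse epidermal keratinocytes, which depend on EGF to proliferate. Compounds were kept as 10 mM DMSO stocks and freshly diluted. They were added 24 h after plating, at a final DMSO concentration of 0.5%. Growth was read by methylene blue staining after 3–5 days, and IC50 was determined.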

For assay [1], the target named is Epidermal growth factor receptor (Homo sapiens, UniProt P00533). The assay is described as follows: In vitro inhibition of the Epidermal growth factor receptor activity in A431 membranes.
A further assay has as its system A431 (Homo sapiens). The assay is described as follows: Inhibition of EGF-dependent tyrosine phosphorylation in A431 cells.
The target in assay [2] is v-abl tyrosine kinase (Abelson murine leukemia virus) (UniProt P00521). The assay is described as follows: In vitro inhibition of the v-abl tyrosine kinase activity using purified v-abl kinase.
A short description of assay [3]: In vitro inhibition of the Protein kinase C tyrosine kinase activity in A431 membranes. The format is cell membranes.
The target of assay [4] is Proto-oncogene tyrosine-protein kinase Src (Homo sapiens, UniProt P12931). Nature of the assay: In vitro inhibition of the c-src tyrosine kinase activity in A431 membranes using angiotensin II as phosphate acceptor as substrate. The format is cell membranes.
In a further assay the test system is Mus musculus. The assay is described as follows: Inhibition of EGF-dependent tyrosine phosphorylation in xenografts of the BT-20 tumor in nude mice. The format is functional, organism-based.

Molecules are shown by their SMILES.

Epidermal growth factor receptor, sequence (P00533 whole entry): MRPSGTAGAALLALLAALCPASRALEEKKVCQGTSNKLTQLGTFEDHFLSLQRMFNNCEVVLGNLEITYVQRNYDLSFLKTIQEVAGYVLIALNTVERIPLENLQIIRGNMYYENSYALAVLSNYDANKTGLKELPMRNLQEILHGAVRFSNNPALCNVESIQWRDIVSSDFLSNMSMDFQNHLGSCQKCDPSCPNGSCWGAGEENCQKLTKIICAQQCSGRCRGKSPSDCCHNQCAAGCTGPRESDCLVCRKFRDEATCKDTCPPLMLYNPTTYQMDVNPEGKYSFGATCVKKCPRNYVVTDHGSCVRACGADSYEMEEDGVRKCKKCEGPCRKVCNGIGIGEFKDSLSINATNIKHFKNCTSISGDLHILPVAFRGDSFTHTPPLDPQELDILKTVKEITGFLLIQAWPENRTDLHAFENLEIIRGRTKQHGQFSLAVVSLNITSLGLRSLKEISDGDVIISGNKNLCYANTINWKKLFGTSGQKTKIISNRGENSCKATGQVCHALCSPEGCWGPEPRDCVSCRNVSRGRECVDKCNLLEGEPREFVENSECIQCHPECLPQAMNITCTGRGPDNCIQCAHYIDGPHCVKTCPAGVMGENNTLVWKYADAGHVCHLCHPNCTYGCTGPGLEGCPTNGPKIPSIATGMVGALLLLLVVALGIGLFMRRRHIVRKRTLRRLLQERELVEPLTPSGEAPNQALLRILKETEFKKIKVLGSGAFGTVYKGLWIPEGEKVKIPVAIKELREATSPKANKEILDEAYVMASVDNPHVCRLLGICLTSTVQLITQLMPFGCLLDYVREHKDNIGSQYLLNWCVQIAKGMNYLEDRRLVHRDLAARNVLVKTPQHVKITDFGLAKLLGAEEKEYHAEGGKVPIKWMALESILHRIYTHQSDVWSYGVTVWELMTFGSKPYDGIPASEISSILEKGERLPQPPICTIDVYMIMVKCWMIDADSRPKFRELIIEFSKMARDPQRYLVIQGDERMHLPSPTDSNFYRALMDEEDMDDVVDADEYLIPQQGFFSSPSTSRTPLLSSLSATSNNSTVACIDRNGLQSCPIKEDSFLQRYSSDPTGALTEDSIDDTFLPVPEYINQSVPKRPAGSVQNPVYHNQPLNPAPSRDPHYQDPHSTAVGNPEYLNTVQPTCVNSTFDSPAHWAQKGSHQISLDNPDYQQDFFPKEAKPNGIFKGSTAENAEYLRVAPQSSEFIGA
v-abl tyrosine kinase (Abelson murine leukemia virus), sequence (P00521 whole entry, looked up): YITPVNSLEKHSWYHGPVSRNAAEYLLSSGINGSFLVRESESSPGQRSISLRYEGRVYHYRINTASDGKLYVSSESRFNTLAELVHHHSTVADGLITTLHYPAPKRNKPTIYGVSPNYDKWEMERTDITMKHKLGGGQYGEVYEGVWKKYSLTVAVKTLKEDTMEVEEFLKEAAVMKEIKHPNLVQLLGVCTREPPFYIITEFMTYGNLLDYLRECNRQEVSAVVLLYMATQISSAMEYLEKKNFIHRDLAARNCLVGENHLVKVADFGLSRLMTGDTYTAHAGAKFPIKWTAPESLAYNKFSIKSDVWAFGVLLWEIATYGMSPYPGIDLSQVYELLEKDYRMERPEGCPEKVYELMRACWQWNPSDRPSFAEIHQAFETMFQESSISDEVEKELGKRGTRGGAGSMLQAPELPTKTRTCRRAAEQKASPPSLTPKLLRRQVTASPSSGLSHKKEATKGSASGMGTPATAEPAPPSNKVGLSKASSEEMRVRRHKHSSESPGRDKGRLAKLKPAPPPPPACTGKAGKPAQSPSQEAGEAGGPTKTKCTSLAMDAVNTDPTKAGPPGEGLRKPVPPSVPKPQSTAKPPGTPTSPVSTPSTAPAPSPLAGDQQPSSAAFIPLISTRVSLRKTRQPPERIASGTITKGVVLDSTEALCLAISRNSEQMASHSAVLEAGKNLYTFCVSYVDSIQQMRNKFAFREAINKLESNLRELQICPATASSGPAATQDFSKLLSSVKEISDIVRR
Proto-oncogene tyrosine-protein kinase Src, sequence (P12931 2-536 limits assumed): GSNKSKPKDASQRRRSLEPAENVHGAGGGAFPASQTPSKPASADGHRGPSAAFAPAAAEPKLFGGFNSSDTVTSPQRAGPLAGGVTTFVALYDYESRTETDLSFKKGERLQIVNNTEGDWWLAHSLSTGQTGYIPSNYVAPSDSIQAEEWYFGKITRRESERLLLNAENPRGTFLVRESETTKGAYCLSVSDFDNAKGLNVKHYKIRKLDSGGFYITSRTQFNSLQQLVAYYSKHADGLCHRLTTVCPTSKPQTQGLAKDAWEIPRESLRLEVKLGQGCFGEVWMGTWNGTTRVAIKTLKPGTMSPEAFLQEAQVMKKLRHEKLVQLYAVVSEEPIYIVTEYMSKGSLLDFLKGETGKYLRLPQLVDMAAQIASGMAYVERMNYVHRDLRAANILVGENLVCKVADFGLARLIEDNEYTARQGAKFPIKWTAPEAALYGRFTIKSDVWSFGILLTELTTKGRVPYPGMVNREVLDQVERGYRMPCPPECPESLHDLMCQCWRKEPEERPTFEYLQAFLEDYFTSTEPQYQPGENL

Usually IC50 stands for the point on the concentration scale where inhibition reaches its midpoint. Take `CN(C)CCCC(=O)c1ccc(OCc2ccccc2)cc1`: the IC50 is greater than 50 µM in the assay on Balb/MK, greater than 100 µM in assay [1], greater than 100 µM in the assay on A431 (Homo sapiens) and greater than 100 µM in assay [2].
On to `C=C(CN(C)C)C(=O)c1ccc(OS(=O)(=O)c2ccc(C(=O)O)cc2)cc1`, for which the IC50 in the assay with Balb/MK was greater than 50 µM; in assay [1], 0.23 µM; in assay [3] it was greater than 500 µM; in assay [4], greater than 100 µM; in the assay on A431 (Homo sapiens), 100 µM; in assay [2] it was 50 µM.
For the molecule `O=C(CCN1CCOCC1)c1ccc(OCc2ccccc2)cc1`, the IC50 in the assay on Balb/MK is 33.9 µM; in assay [1] it was 1.5 µM; in assay [3] it was 420 µM; in assay [4] it was greater than 100 µM; with A431 (Homo sapiens), greater than 100 µM; in assay [2], greater than 100 µM.
For the molecule `C=C(CN1CCCCC1)C(=O)c1ccc(OCc2ccccc2)cc1`, the IC50 in the assay with Balb/MK is 3.5 µM; in assay [1], 1.1 µM; in assay [3] it was 140 µM; in assay [4] it was greater than 100 µM; in the assay with A431 (Homo sapiens), greater than 100 µM; in assay [2], greater than 100 µM.
Take `CN(C)CC(CSCCN)C(=O)c1ccc(OCc2ccccc2)cc1` (configuration not stated): the IC50 in the assay with Balb/MK is 4.1 µM; in assay [1], 8.8 µM; in assay [3] it was greater than 100 µM; in assay [4], greater than 100 µM; in the assay on A431 (Homo sapiens), 25 µM; in assay [2], greater than 50 µM.
In the case of `C=C(CN1CCNCC1)C(=O)c1ccc(OCc2ccccc2)cc1`, the IC50 was 0.95 µM in the assay with Balb/MK; 1.5 µM in assay [1]; 310 µM in assay [3]; greater than 100 µM in assay [4]; greater than 100 µM in the assay on A431 (Homo sapiens); greater than 100 µM in assay [2].
Regarding `CCOC(=O)C1CCN(CCC(=O)c2ccc(OCc3ccccc3)cc2)CC1`, the IC50 was 40.2 µM in the assay on Balb/MK; 0.3 µM in assay [1]; greater than 500 µM in assay [3]; greater than 100 µM in assay [4]; greater than 100 µM in the assay on A431 (Homo sapiens); greater than 100 µM in assay [2].
`CN(C)CC(CNNC(N)=O)C(=O)c1ccc(OCc2ccccc2)cc1` (configuration not stated): the IC50 is 2 µM with Balb/MK; 3.9 µM in assay [1]; greater than 500 µM in assay [3]; greater than 100 µM in assay [4]; 50 µM in the assay with A431 (Homo sapiens); greater than 100 µM in assay [2].
As to `COC(=O)c1ccccc1SCC(CN(C)C)C(=O)c1ccc(OCc2ccccc2)cc1` (configuration not stated), the IC50 was 1.24 µM in the assay with Balb/MK; 8.8 µM in assay [1]; greater than 500 µM in assay [3]; greater than 100 µM in assay [4]; 25 µM in the assay with A431 (Homo sapiens); greater than 100 µM in assay [2].
In the case of `CN(C)CCC(=O)c1ccc(OCc2ccccc2)cc1`, the IC50 in the assay with Balb/MK was 46.2 µM; in assay [1] it was 1.5 µM; in assay [3] it was greater than 100 µM; in assay [4], greater than 100 µM; with A431 (Homo sapiens) it was greater than 100 µM; in assay [2] it was greater than 100 µM.
For `C=C(CN(C)C)C(=O)c1ccc(OS(=O)(=O)c2ccc(C(=O)O)c(O)c2)cc1`, the figures for the IC50 (with Balb/MK; in assay [3]) were greater than 50 µM and 140 µM, respectively.
On to `CC(CN(C)C)C(=O)c1ccc(OS(=O)(=O)c2ccc(C(=O)O)cc2)cc1` (configuration not stated), for which the IC50 with Balb/MK was greater than 50 µM; in assay [1], 100 µM; in the assay on A431 (Homo sapiens), 100 µM.
With `O=c1c(-c2ccc(O)cc2)coc2cc(O)cc(O)c12` [GENISTEIN], the 50% inhibitory concentration (IC50) was found to be 15 µM in assay [3], 75 µM in assay [4] and 10 µM in assay [2].
With `C=C(CN(C)C)C(=O)c1ccccc1`, the IC50 was 9.3 µM in the assay with Balb/MK; 5.6 µM in assay [1]; 500 µM in assay [3]; greater than 100 µM in assay [4]; greater than 100 µM with Mus musculus; greater than 100 µM in assay [2].
Consider `CN(C)CC(CSc1ccccc1)C(=O)c1ccc(OCc2ccccc2)cc1` (configuration not stated), for which the IC50 in the assay on Balb/MK was 1.6 µM; in assay [1], 7.3 µM; in assay [3], greater than 500 µM; in assay [4], greater than 50 µM; in the assay on A431 (Homo sapiens), 100 µM; in assay [2] it was greater than 50 µM.
Turning to `C=C(CN(C)C)C(=O)c1ccc(OCc2ccccc2)cc1`, the IC50 is 6.1 µM in the assay on Balb/MK, 215 µM in assay [3], greater than 100 µM in assay [4] and greater than 100 µM in assay [2].
As for `C=C(CN(C)C)C(=O)c1ccc(OCc2ccccc2)c(O)c1`, the IC50 is 3.3 µM in the assay on Balb/MK; 0.67 µM in assay [1]; 86 µM in assay [3]; 50 µM in assay [4]; greater than 100 µM in the assay with A431 (Homo sapiens); greater than 50 µM in assay [2].
As to `Cc1ccc(SCC(CN(C)C)C(=O)c2ccc(OCc3ccccc3)cc2)cc1C` (configuration not stated), the IC50 with Balb/MK is 1.21 µM; in assay [1] it was 2.1 µM; in assay [3], greater than 500 µM; in assay [4] it was greater than 100 µM; in the assay with A431 (Homo sapiens), 100 µM; in assay [2], greater than 100 µM.
For the molecule `C=C(CN1CCOCC1)C(=O)c1ccc(OCc2ccccc2)cc1`, the IC50 in the assay on Balb/MK was 1.8 µM; in assay [1] it was 1.1 µM; in assay [3], 110 µM; in assay [4], greater than 100 µM; in the assay with A431 (Homo sapiens) it was 100 µM; in assay [2] it was greater than 100 µM.
Regarding `O=C(CCN1CCCCC1)c1ccc(OCc2ccccc2)cc1`, the IC50 was 25.6 µM in the assay on Balb/MK; 1.8 µM in assay [1]; greater than 500 µM in assay [3]; greater than 100 µM in assay [4]; 100 µM in the assay with A431 (Homo sapiens); greater than 100 µM in assay [2].
For the molecule `C=C(CN(C)C)C(=O)c1ccc(OS(=O)(=O)c2ccc(C(=O)N(C)C)cc2)cc1`, the IC50 was 2.8 µM in the assay on Balb/MK; 0.7 µM in assay [1]; 180 µM in assay [3]; greater than 50 µM in assay [4]; 70 µM in assay [2].
In the case of `CN(C)CCC(=O)c1ccc(OCc2ccccc2)c(O)c1`, the IC50 with Balb/MK is 9.3 µM; in assay [1] it was 0.36 µM; in assay [3] it was 500 µM; in assay [4], greater than 50 µM; in the assay on A431 (Homo sapiens) it was 50 µM; in assay [2] it was greater than 100 µM.

For the origin of these results see ChEMBL document CHEMBL1128740, “[(Alkylamino)methyl]acrylophenones: potent and selective inhibitors of the epidermal growth factor receptor protein tyrosine kinase” (J Med Chem, 1995).
